Screening results as filed in PubChem.
Vif imaging = blocks HIV Vif function. HEK293T cells, Vif self-association by quenched fluorescence, imaging, 24 h. inhibition, % at 7.49 µM. actives 0.35% (n = 340,000). AID 602346; in the data active = inhibition above about 50%, passing the limit was not always enough
Myeloid diff MLP = promotes myeloid progenitor differentiation. ER-HoxA9 myeloid progenitors, lysozyme-GFP differentiation, flow cytometry. calls only at 10 µM. actives 1% (n = 360,000). AID 624256;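 active = normalized GFP-positive differentiation at or above the plate's own cutoff, the solvent-only control mean plus 3 SD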;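 also: cells exposed to compound for four days before flow analysis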
T cell modulator = T cell immune modulators affecting CD8 T cell-vesicle binding; 2C CD8+ T cell-vesicle binding, flow cytometry; hits give low values; response (vesicle binding), % at 7 µM; actives 0.068% (n = 330,000);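 active = response, share of CD8 T cells binding vesicles, and their 90th percentile fluorescence all below set limits, cut at about 80% in these data, passing the limit was not always enough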;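 also: values below 100% mean blocked vesicle binding to the CD8+ T cells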
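Material: murine 2C transgenic CD8+ T lymphocytes / Also added: QL9-peptide-loaded Drosophila micro-vesicles bearing Ld, ICAM-1 and B7-1 / Schedule: binding step 1.5 h, 37 °C, antibody labelling 20 min, ice / Signal: flow cytometry, PE anti-B7-1 (FL2) versus Alexa647 anti-CD8 (FL8), PFA-fixed / Evaluation: percent CD8+ FL2 mean versus row control / Benchmarks: naked versus QL9-loaded vesicles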
CASP6 VEID inh = caspase-6 (human) enzyme inhibition | P55212 | purified caspase-6, Z-VEID-R110 cleavage fluorescence | inhibition, % at 12.5 µM | actives 0.53% (n = 350,000);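 active = mean inhibition across replicates at least about 35%, with every replicate also reaching that limit, limit read from the data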;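 also: 0% = median of neutral control wells and 100% = no fluorescence left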
Target sequence (P55212 24-179 limits assumed): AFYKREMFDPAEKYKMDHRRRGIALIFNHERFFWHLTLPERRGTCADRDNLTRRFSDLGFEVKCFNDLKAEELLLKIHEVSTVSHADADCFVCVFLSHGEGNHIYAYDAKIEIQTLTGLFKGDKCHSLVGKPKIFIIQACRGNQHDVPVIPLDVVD
Target sequence (P55212 194-293 limits assumed): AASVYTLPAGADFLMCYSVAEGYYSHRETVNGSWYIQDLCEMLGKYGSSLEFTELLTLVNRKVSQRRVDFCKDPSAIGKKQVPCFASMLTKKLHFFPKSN
* marks the source's active call; other numbers are inactive results; i = inactive; ? = inconclusive; . = not tested or not shown; + = active, no number. This is a sample that favours compounds with a hit; in the whole collection about 1.4% have one here.

SMILES	Vif imaging	Myeloid diff MLP	T cell modulator	CASP6 VEID inh
Cc1ccc(-c2csc(NC(=O)c3cccc(C)c3)c2C(=O)O)cc1	-9.2	i	251.9	-1.0
C=CCNc1ncnc2c1ncn2C1OC(CO)C(O)C1O (configuration not stated)	60.4*	i	394.7	.
CCn1c(-c2ccccc2Cl)nn(CC(=O)NCCc2ccccc2)c1=S	0.9	i	198.6	.
O=C(O)/C(=C\c1cccc([N+](=O)[O-])c1)c1ccc(S(=O)(=O)N2CCCCC2)s1	0.8	i	184.2	40.8*
CCCNC(=O)Nc1ccc2c(c1)C(=O)N(C)C[C@@H](OC)[C@H](C)CN(Cc1ccc(-c3ccccn3)cc1)[C@H](C)CO2	.	.	.	-0.6
CCC(=O)Nc1ccc2c(c1)C(=O)N(C)[C@@H]1CC[C@@H](CC(=O)NCc3ccccc3)O[C@@H]1CO2	.	.	.	-3.2
Cc1ccc(-n2nc(-c3ccco3)cc2C(=O)O)cc1	11.0	i	198.9	55.4*
Cc1ccc(NC(=O)COC(=O)CCC(=O)c2cccs2)c(C)c1	0.6	+	324.9	4.3
COc1ccccc1-c1cc(NC=O)c2ncc(-c3cccc(C(F)(F)F)c3)n2c1	.	i	.	0.5
Cc1cccc2cc(C#N)c(SCC(=O)N3CC(=O)Nc4ccccc43)nc12	61.4*	?	409.1	.
CC1CCCC(C)N1CCNC(=O)CCc1nnc2n(Cc3ccccc3)c(=O)c3ccccc3n12 (configuration not stated)	9.8	i	0.0*	-36.2
CC(C)NC(=O)Nc1ccc2c(c1)C(=O)N([C@@H](C)CO)C[C@@H](C)[C@@H](CN(C)C(=O)Nc1cccc3ccccc13)O2	.	.	.	45.7*
CC=Cc1ccc2n(c1=O)C[C@H]1[C@H](CO)[C@@H](C(=O)N(C)C)[C@@H]2N1CC1CCCC1 (mixture of isomers)	.	.	.	2.1
C=C(C(=O)c1ccccc1)C(C)C(=C)C(=O)c1ccccc1	66.8*	?	355.5	8.1
CO[C@@H]1CN(C)C(=O)c2ccc(NC(=O)c3ccc(F)cc3)cc2OC[C@@H](C)N(C(C)=O)C[C@H]1C	.	.	.	-2.9
N#Cc1ccc(CSc2nnc(-c3ccccc3)n2Cc2ccco2)cc1	11.0	+	.	.
O=C(CSc1n[nH]c(C2CCCC2)n1)NC1CCCC1	19.6	i	264.0	.
CCCn1c(SCC(=O)Nc2cccc(F)c2)nc(O)cc1=O	1.6	i	556.1	0.3
CCOC(=O)Nc1oc2ccccc2c(=O)c1CN1CCOCC1	53.7*	i	335.1	-0.2
COc1ccc(CN(C(=O)Cn2nnc(-c3ccc(C)o3)n2)C(C(=O)NCC2CCCO2)c2ccco2)cc1 (configuration not stated)	71.1*	i	191.5	3.4
COc1ccc2c(Cl)c(C(=O)N/N=C3\CCCC(=O)C3)sc2c1	-3.9	+	775.4	-1.0
COc1ccccc1N1C(=O)CCC1(C#N)c1ccccc1 (configuration not stated)	68.6*	i	270.3	.
CCOC(=O)C1CCN(c2nc(N)c3c(N)nc(SCC(=O)O)cc3c2C#N)CC1	2.4	i	.	65.1*
C[C@@H]1CCCCO[C@H](CN(C)C(=O)c2ccccc2)[C@@H](C)CN([C@@H](C)CO)C(=O)c2cc(NC(=O)Nc3ccc(F)cc3)ccc2O1	.	.	.	0.3
CC(=O)NC(c1cc(Cl)c2ccccc2c1O)C(C)C (configuration not stated)	-3.1	+	190.7	-2.6
SMILES	Vif imaging	Myeloid diff MLP	T cell modulator	CASP6 VEID inh
O=C(N/N=C/C=C\c1ccco1)c1ccccn1	4.0	i	419.4	37.2*
C=CCN1Cc2ccccc2C[C@@]2(COC(c3ccc(OCCCO)cc3)=N2)C1=O	.	.	.	1.5
CCC(C)Nc1nc2c(c(=O)[nH]c(=O)n2C)n1CCCc1ccccc1 (configuration not stated)	13.7	i	250.0	-1.8
Cc1ccc(S(=O)(=O)N(C)C[C@H]2Oc3ccc(NC(=O)NC(C)C)cc3C(=O)N([C@H](C)CO)C[C@@H]2C)cc1	.	.	.	-2.8
COc1ccc(-c2cc(NC=O)c3ncc(-c4cccc(C(=O)NCCN(C)C)c4)n3c2)c(OC)c1	5.0	+	.	-63.5
Cc1ccc2c(c1)c(C)cc[n+]2Cc1ccccc1	-2.4	+	178.8	.
CC(C)NC(=O)Nc1ccc2c(c1)C(=O)N([C@H](C)CO)C[C@H](C)[C@@H](CN(C)S(=O)(=O)c1ccccc1)OCCCC[C@H](C)O2	.	.	.	40.4*
Cc1noc(C)c1S(=O)(=O)Nc1ccc2c(c1)C(=O)N([C@@H](C)CO)C[C@@H](C)[C@@H](CN(C)C)OCCCC[C@@H](C)O2	.	.	.	-6.5
CO[C@H]1CN(C)C(=O)c2ccc(NC(C)=O)cc2OC[C@H](C)N(CC2CCCCC2)C[C@@H]1C	.	.	.	0.9
O=c1cc(O)c2ccc(O)cc2o1	10.7	i	222.5	-0.2
COC(=O)CCCCCCC(=O)Nc1ccc(C2OC(CSc3nc4ccccc4s3)CC(c3ccccc3)O2)cc1 (configuration not stated)	.	.	.	-5.2
CO[C@@H]1CN(C)C(=O)c2ccc(NC(=O)C3CC3)cc2OC[C@@H](C)N(C(=O)c2ccccc2F)C[C@@H]1C	.	.	.	1.0
O=S(=O)(Nc1ccc(S(=O)(=O)Nc2ncccn2)cc1)c1ccc(Cl)cc1	2.3	i	236.5	0.6
O=c1cc(Br)c(O)c(Br)cc1Br	2.2	i	.	90.8*
Cc1nonc1OCCCNc1ccc([N+](=O)[O-])cc1Cl	-2.4	+	325.6	-2.7
O=[N+]([O-])c1cc(-n2cnnn2)ccc1N1CCC(Cc2ccccc2)CC1	78.2*	i	173.1	.
COc1ccc(-n2c(SCC(=O)Nc3ccc4c(c3)OCO4)nc3ccccc3c2=O)cc1	37.8	+	158.4	.
Cc1ccc[n+](-c2[nH]c(=O)sc2/C=N/NC(=O)c2ccccc2[O-])c1	2.9	i	0.0	35.2*
CC1CC(C)CN(S(=O)(=O)c2ccc(C(=O)N3CCCC3)cc2)C1 (configuration not stated)	-2.1	+	284.4	-4.5
CCN1CCN(c2ccc(NC(=O)c3ccc([N+](=O)[O-])o3)cc2Cl)CC1	30.7	?	.	-3.7
COc1ccc(NC(=O)CN(C)C(=O)CCNC(=O)c2ccccc2OC)cc1	0.1	i	348.1	3.6
COc1cccc(-c2ccc([C@@H]3[C@H]4CN(C(=O)C5CCC5)CC(=O)N4[C@H]3CO)cc2)c1	.	.	.	2.4
COCCCn1c(=O)/c(=C\c2ccccc2OC(F)F)s/c1=C(/C#N)C(N)=O	139.3*	i	303.0	-9.3
O=C(Cc1cccs1)N/N=C/C=C/c1ccco1	-0.6	i	260.5	37.7*
Fc1ccc(C2=NN(c3ccccc3)C(c3ccco3)C2)cc1 (configuration not stated)	4.0	i	653.9	5.3
Nc1nc(SCC(=O)NC2CCCCC2)n[nH]1	3.6	i	340.7	95.4*
CCOCCCNc1nc2c(C)cccn2c(=O)c1/C=C1\SC(=S)N(C(C)CC)C1=O (configuration not stated)	2.2	+	347.8	1.5
O=C(Nc1ccc2c(c1)OCCO2)c1ccccc1F	-0.1	i	428.0	.
CC[n+]1c(/C=C2\C=C(C)CC(C)(C)C2)sc2ccccc21	26.4	i	326.5	.
CCOC(=O)c1ccccc1NS(=O)(=O)c1ccc(OCC)cc1	-1.2	+	414.6	.
